Tests used:
[1] = biological target: T1, ATP-dependent translocase ABCB1 (Homo sapiens, UniProt P08183); assay: Reversal of human MDR1-mediated rhodamine 123 uptake in mouse L5178Y cells assessed as fluorescence activity ratio at 10 mM by flow cytometry relative to non p-gp expressing parental cell line; type: cell-based; conditions: in the assay text read “10 µM” for “10 mM”
How it was run: (§1)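 Mouse T-lymphoma L5178Y parental and retrovirally transfected P-gp-expressing L5178Y mdr cells were grown in McCoy's 5A with 10% heat-inactivated horse serum and 2 mM L-glutamine; the mdr line was precultured with 60 ng/mL colchicine. Cells (2 × 10^6/mL, serum-free) were preincubated with inhibitor 10 min at rt, then given rhodamine 123 for 20 min at 37 °C. They were washed twice and resuspended in PBS. Uptake was read by flow cytometry (1 × 10^4 cells). FAR is the mdr/parental quotient, each corrected by inhibitor-free controls.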

[2] = biological target: T1, ATP-dependent translocase ABCB1; assay: Reversal of human MDR1-mediated rhodamine 123 uptake in mouse L5178Y cells assessed as fluorescence activity ratio at 1 µM by flow cytometry relative to non p-gp expressing parental cell line
[3] = biological target: T1, ATP-dependent translocase ABCB1; assay: Reversal of human MDR1-mediated rhodamine 123 uptake in mouse L5178Y cells assessed as fluorescence activity ratio at 20 umol by flow cytometry relative to non p-gp expressing parental cell line; type: cell-based; how it was run: as §1
[4] = system: L5178Y; assay: Cytotoxicity against mouse L5178Y cells at 20 umol by flow cytometric analysis; type: cell-based

T1 sequence (P08183 whole entry): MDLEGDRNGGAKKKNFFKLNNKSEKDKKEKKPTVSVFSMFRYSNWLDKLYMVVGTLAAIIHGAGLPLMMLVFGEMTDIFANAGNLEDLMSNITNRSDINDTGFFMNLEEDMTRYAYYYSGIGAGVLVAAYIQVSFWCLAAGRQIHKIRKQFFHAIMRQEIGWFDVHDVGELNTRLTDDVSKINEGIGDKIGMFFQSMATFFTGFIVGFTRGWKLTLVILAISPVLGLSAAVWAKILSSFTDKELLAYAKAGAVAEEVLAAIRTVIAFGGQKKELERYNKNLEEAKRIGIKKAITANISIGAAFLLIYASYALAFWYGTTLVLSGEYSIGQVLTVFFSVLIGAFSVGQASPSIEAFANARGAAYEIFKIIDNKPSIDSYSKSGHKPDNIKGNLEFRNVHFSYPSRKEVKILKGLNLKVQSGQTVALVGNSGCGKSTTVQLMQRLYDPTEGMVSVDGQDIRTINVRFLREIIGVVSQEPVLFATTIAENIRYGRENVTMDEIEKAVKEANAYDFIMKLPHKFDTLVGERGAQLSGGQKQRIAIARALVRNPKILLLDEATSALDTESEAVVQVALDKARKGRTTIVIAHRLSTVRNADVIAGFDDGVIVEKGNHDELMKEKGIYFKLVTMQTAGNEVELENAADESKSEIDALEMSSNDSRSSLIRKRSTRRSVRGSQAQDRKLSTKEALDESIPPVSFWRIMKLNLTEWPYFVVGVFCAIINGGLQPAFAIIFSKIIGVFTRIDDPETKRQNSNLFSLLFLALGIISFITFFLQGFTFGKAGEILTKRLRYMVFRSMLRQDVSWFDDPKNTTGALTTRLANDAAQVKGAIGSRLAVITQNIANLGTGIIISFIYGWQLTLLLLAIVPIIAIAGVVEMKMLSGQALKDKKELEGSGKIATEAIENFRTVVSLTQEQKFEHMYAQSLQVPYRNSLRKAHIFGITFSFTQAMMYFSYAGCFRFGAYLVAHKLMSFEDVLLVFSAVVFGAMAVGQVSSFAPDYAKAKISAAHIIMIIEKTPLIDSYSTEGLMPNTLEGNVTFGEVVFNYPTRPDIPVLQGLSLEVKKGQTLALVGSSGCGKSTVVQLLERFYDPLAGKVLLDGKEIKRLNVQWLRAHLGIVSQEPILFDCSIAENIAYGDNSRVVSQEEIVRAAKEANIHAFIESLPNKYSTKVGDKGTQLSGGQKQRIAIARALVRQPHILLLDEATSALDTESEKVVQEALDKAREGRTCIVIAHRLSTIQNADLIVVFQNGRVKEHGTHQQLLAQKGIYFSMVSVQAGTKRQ

| Structure (SMILES) | Ratio [1] | Ratio [2] | Ratio [3] | Activity [4] |
| --- | --- | --- | --- | --- |
| COC(=O)c1c(-c2ccccc2)ccn(Cc2ccccc2)c1=O | 1.74 | 1.06 | – | – |
| COC(=O)c1c(Cc2ccccc2)ccn(Cc2ccccc2)c1=O | 1.68 | 1.09 | – | – |
| COC(=O)c1c(-c2ccccc2C)ccn(Cc2ccccc2)c1=O | 1.51 | 1.1 | – | – |
| COC(=O)c1c(-c2ccc(C)cc2)ccn(Cc2ccccc2)c1=O | 1.75 | 0.94 | – | – |
| COC(=O)c1c(-c2ccc(OC)cc2)ccn(Cc2ccccc2)c1=O | 1.91 | 0.94 | – | – |
| N#Cc1c(-c2ccccc2)ccn(Cc2ccccc2)c1=O | 1.71 | 0.99 | – | – |
| N#Cc1c(Cc2ccccc2)ccn(Cc2ccccc2)c1=O | 1.63 | 1.06 | – | – |
| Cc1ccccc1-c1ccn(Cc2ccccc2)c(=O)c1C#N | 1.83 | 1.05 | – | – |
| Cc1ccc(-c2ccn(Cc3ccccc3)c(=O)c2C#N)cc1 | 1.56 | 0.98 | – | – |
| COc1ccccc1-c1ccn(Cc2ccccc2)c(=O)c1C#N | 2.16 | 1.29 | 3.3 | Non-toxic |
| COc1ccc(-c2ccn(Cc3ccccc3)c(=O)c2C#N)cc1 | 1.35 | 1.05 | – | Non-toxic |
| O=C(OCc1ccccc1)c1c(-c2ccccc2)ccn(Cc2ccccc2)c1=O | 2.59 | 1.22 | – | – |
| COc1ccc(CCN(C)CCCC(C#N)(c2ccc(OC)c(OC)c2)C(C)C)cc1OC (centres undefined) [VERAPAMIL] | 2.94 | 0.89 | – | – |
